This is an account of results in the array DNA melting data of Ke et al. (doi:10.1101/2024.01.08.574731).

Data set [1] is described as follows: folding enthalpy; higher = less favourable; fluorescence melt of hairpins on a sequencing array, two-state fit. The settings on record: sodium 0.088 M. An outline of the steps: (§1)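 To match UV melts, fitted temperatures were raised by 9.35 °C. These fits were bootstrapped two-state models that gave melting temperature and folding enthalpy, combined by inverse variance over four replicates. The input was normalised Cy3 fluorescence of library hairpins with annealed Cy3 and quencher oligos on a sequenced MiSeq flow cell, imaged in 50 mM Na-HEPES pH 8.0, 25 mM NaCl in 2.5 °C steps up to 60 °C.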

Data set [2] is described as follows: melting temperature; fluorescence melt of hairpins on a sequencing array, two-state fit, raised by 9.35 °C to match UV melts. As to conditions: sodium 0.088 M. An outline of the steps: as §1

As to GGGTGGTCGAAAGACCCC (((..(((....)))))), the folding enthalpy in data set [1] is -15.8 kcal/mol. Further, the Tm in data set [2] was found to be 53.4 °C.

As for GAGCCTGGAAACGGGTTC ((.((.(....).)).)), in data set [1], the folding enthalpy is -27.5 kcal/mol. Moreover, in data set [2], the Tm is 36.4 °C.

As to GATCCACTCTGGATC ((((((...)))))), the folding enthalpy in data set [1] was -36.5 kcal/mol. Moreover, in data set [2], the Tm amounted to 52.4 °C.

On to GAGGCTCCGAAAGGACTC (((..(((....)))))), for which the folding enthalpy in data set [1] was -15.5 kcal/mol. Moreover, the Tm in data set [2] was 34.4 °C.

As to GCGAGCGTCGC ((((...)))), in data set [1], the folding enthalpy was -10.2 kcal/mol. Further, in data set [2], the Tm was found to be 60 °C.

For the sequence GCTGAGCGAAAGCCCCGC ((.(.((....)).).)), in data set [1], the folding enthalpy is -12 kcal/mol. Moreover, the Tm in data set [2] came to 35.8 °C.

As for GGGTTCGGAAACGGATCC ((.(.((....)).).)), the folding enthalpy in data set [1] is -27.2 kcal/mol. Further, the Tm in data set [2] worked out at 40.2 °C.

Take GTGTTACCGAAAGGTCAC (((..(((....)))))): the folding enthalpy in data set [1] is -23.6 kcal/mol. Further, in data set [2], the Tm amounted to 43.6 °C.

For GCAGGGCGAAAGCTCGGC ((.(.((....)).).)), the folding enthalpy in data set [1] was -20.6 kcal/mol. The Tm in data set [2] was determined as 59.2 °C.

With GCGTGGCGAAAGCCTTGC ((..(((....)))..)), the folding enthalpy in data set [1] is -16.4 kcal/mol. In addition, the Tm in data set [2] is 48 °C.

Turning to TAGTCGAAAGACTA (((((....))))), in data set [1], the folding enthalpy is -17.4 kcal/mol. For the same sequence, the Tm in data set [2] was 49.6 °C.

As for GCGGAAGGAAACTTCTGC ((.((((....)))).)), the folding enthalpy in data set [1] is -44.6 kcal/mol. The Tm in data set [2] amounted to 51.4 °C.

For CATCGGAAACGATG (((((....))))), the folding enthalpy in data set [1] was -25.8 kcal/mol. Besides, the Tm in data set [2] turned out to be 53.5 °C.

Regarding GCGATCCGTCGC ((((....)))), in data set [1], the folding enthalpy was -24.6 kcal/mol. In addition, the Tm in data set [2] amounted to 51.6 °C.

Consider ATGGAGAAATCCAT (((((....))))), for which the folding enthalpy in data set [1] is -14.6 kcal/mol. Further, the Tm in data set [2] was 36 °C.

As for GATCACACGCGTGATC ((((((....)))))), the folding enthalpy in data set [1] is -38.6 kcal/mol. Further, the Tm in data set [2] is 58.5 °C.

Regarding GATCTAGATTTAGATC ((((((....)))))), in data set [1], the folding enthalpy is -28.4 kcal/mol. In data set [2], the Tm was 38.4 °C.

Take GGGCGGCCGAAAGGCCCC (((..(((....)))))): the folding enthalpy in data set [1] was -10.4 kcal/mol. Besides, the Tm in data set [2] turned out to be 57.1 °C.

As for GATCAATAATTGATC ((((((...)))))), the folding enthalpy in data set [1] is -23.8 kcal/mol. Moreover, the Tm in data set [2] was 40.3 °C.

For the sequence GCTATAACGAAAGTTAGC (((..(((....)))))), the folding enthalpy in data set [1] was -19.8 kcal/mol. The Tm in data set [2] amounted to 37.5 °C.

With CGAGTCGGAAACGATCG (((.(((....)))))), the folding enthalpy in data set [1] was -27.4 kcal/mol. Besides, the Tm in data set [2] is 40.8 °C.

Consider GCTGTTCGAAAGAAAAGC (((.(((....))).))), for which, in data set [1], the folding enthalpy is -28.6 kcal/mol. For the same sequence, in data set [2], the Tm was determined as 46.5 °C.

Take GATTGAGCGAAAGCTATC (((..(((....)))))): in data set [1], the folding enthalpy is -11.6 kcal/mol. Besides, the Tm in data set [2] stood at 30.7 °C.

Regarding GGGAACGAAAGTTGCCC ((((((....))).))), the folding enthalpy in data set [1] is -28.6 kcal/mol. Further, in data set [2], the Tm was 53 °C.

In the case of GCGAGTAGTCGC ((((....)))), the folding enthalpy in data set [1] is -19.9 kcal/mol. In addition, the Tm in data set [2] stood at 54.3 °C.

Take GTGTGCGAAAGCATCAC ((((((....))).))): in data set [1], the folding enthalpy was -21.9 kcal/mol. Besides, the Tm in data set [2] amounted to 54 °C.

For the sequence GCCCGGCGAAAGCGTGGC (((..((....))..))), the folding enthalpy in data set [1] is -20.2 kcal/mol. Besides, the Tm in data set [2] was found to be 57.9 °C.

For the sequence GTGCTCCGAAAGGAACAC (((.(((....))).))), the folding enthalpy in data set [1] was -46.5 kcal/mol. The Tm in data set [2] was 52.2 °C.

Turning to GAGACGCGAAAGCGCTC (((.(((....)))))), the folding enthalpy in data set [1] was -14.3 kcal/mol. Moreover, the Tm in data set [2] stood at 50 °C.

As for GGTGTAGGAAACTATGCC ((..(((....)))..)), the folding enthalpy in data set [1] is -32.3 kcal/mol. In addition, the Tm in data set [2] turned out to be 35.7 °C.

Regarding GCCTGGCGAAAGCCGAGC ((..(((....)))..)), the folding enthalpy in data set [1] was -13.5 kcal/mol. The Tm in data set [2] was found to be 49.5 °C.

As to GATCGTCCCGACGATC ((((((....)))))), in data set [1], the folding enthalpy was -43.2 kcal/mol. Further, the Tm in data set [2] was found to be 59.8 °C.

Regarding GGAAGTGGAAACGTTTCC ((((..(....)..)))), in data set [1], the folding enthalpy was -13.3 kcal/mol. In data set [2], the Tm is 37.6 °C.

As for GATCACTGCCGTGATC ((((((....)))))), the folding enthalpy in data set [1] was -44.5 kcal/mol. In addition, the Tm in data set [2] turned out to be 55.9 °C.

Consider GTTGCCGAAAGGCGAAAC ((((((....)))..))), for which, in data set [1], the folding enthalpy was -9.33 kcal/mol. In data set [2], the Tm is 33.2 °C.

Take GTACTCGAAAGAGCTAC ((((((....))).))): the folding enthalpy in data set [1] was -16.4 kcal/mol. Also, the Tm in data set [2] amounted to 35 °C.

Regarding GAGCGTGGAAACACACTC (((.(((....))).))), in data set [1], the folding enthalpy was -30.5 kcal/mol. The Tm in data set [2] amounted to 45.9 °C.

For the sequence GGGTTGGGAAACTAACCC (((((.(....).))))), the folding enthalpy in data set [1] was -40.6 kcal/mol. For the same sequence, the Tm in data set [2] is 50.6 °C.
